According to ChEMBL document CHEMBL3396970, “Synthesis and biological evaluation of novel 2,3-disubstituted quinoxaline derivatives as antileishmanial and antitrypanosomal agents” (Eur J Med Chem, 2015):

Experiments:
[1] = Selectivity ratio of CC50 for mouse J774A1 cells to IC50 for promastigote stage of Leishmania amazonensis WHOM/BR/75/JOSEFA; format: ADME, cell-based, J774.A1; settings: read-out: Ratio CC50/IC50
[2] = system: Trypanosoma cruzi; assay: Antitrypanosomal activity against epimastigote stage of Trypanosoma cruzi Y after 96 hrs by hemocytometry; format: functional, organism-based
Summary of the method: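 Log-phase parasites (promastigotes 3-day, Warren's medium + 10% FBS, 25°C; epimastigotes 4-day, LIT + 10% FBS, 28°C) seeded at 1 × 10^6 cells/mL with compound (0.1-100 µM; DMSO ≤1%). Promastigotes read at 72 h, epimastigotes at 96 h, by hemocytometer counting. IC50 by nonlinear regression.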

[3] = system: Trypanosoma cruzi; assay: Antitrypanosomal activity against trypomastigote stage of Trypanosoma cruzi Y infected in monkey LLC-MK2 cells after 96 hrs by Pizzi-Brener method; format: functional, organism-based
[4] = Selectivity ratio of CC50 for monkey LLC-MK2 cells to IC50 for epimastigote stage of epimastigote stage of Trypanosoma cruzi Y; format: ADME, cell-based; settings: read-out: Ratio CC50/IC50
[5] = Selectivity ratio of CC50 for monkey LLC-MK2 cells to IC50 for epimastigote stage of epimastigote stage of Trypanosoma cruzi Y
[6] = system: Leishmania amazonensis; assay: Antileishmanial activity against promastigote stage of Leishmania amazonensis WHOM/BR/75/JOSEFA after 72 hrs by hemocytometry; format: functional, organism-based
[7] = Selectivity ratio of CC50 for monkey LLC-MK2 cells to IC50 for amastigote stage of Trypanosoma cruzi Y; format: ADME, cell-based; settings: read-out: Ratio CC50/IC50
[8] = system: Trypanosoma cruzi; assay: Antitrypanosomal activity against amastigote stage of Trypanosoma cruzi Y infected in monkey LLC-MK2 cells after 96 hrs by Geimsa staining-based light microscopy; format: functional, organism-based; settings: LLC-MK2, 96 h
Summary of the method: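 LLCMK2 monolayers (2.5 x 10^5 cells/mL, 24 h, 37 °C, 5% CO2) infected with trypomastigotes at 10 per host cell for 24 h, washed, treated with compound (0.1 to 50 μM) 96 h. Methanol-fixed, Giemsa-stained, 200 cells counted; survival index (% infected × amastigotes/cell); IC50 by nonlinear regression.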

[9] = Selectivity ratio of CC50 to IC50 for promastigote stage of Leishmania amazonensis WHOM/BR/75/JOSEFA; set-up: reference not given here
[10] = Selectivity ratio of CC50 for BALB/c mouse peritoneal macrophages to IC50 for amastigote stage of Leishmania amazonensis WHOM/BR/75/JOSEFA
[11] = Selectivity ratio of CC50 for monkey LLC-MK2 cells to EC50 for trypomastigote stage of Trypanosoma cruzi Y; format: ADME, cell-based; settings: read-out: Ratio CC50/EC50
[12] = system: Leishmania amazonensis; assay: Antileishmanial activity against amastigote stage of Leishmania amazonensis WHOM/BR/75/JOSEFA infected in BALB/c mouse peritoneal macrophages after 72 hrs by Geimsa staining-based light microscopy; format: functional, organism-based
[13] = system: Trypanosoma cruzi; assay: Antitrypanosomal activity against amastigote stage of Trypanosoma cruzi
[14] = system: Trypanosoma cruzi; assay: Antitrypanosomal activity against trypomastigote stage of Trypanosoma cruzi Y infected in monkey LLC-MK2 cells after 24 hrs by Pizzi-Brener method; format: functional, organism-based; settings: LLC-MK2, 24 h
Summary of the method: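 Trypomastigotes harvested from infected LLCMK2 culture supernatant, 1 × 10^7 cells/mL with compound (0.1-50 µM), 24 h at 37°C, 5% CO2. Viability by motility (Pizzi–Brener); EC50 by nonlinear regression.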

| SMILES | selectivity ratio [1] | IC50 [2] [µM] | EC50 [3] [µM] | selectivity ratio [4] | selectivity ratio [5] | IC50 [6] [µM] | selectivity ratio [7] | IC50 [8] [µM] | selectivity ratio [9] | Ratio CC50/IC50 [10] | selectivity ratio [11] | IC50 [12] [µM] | IC50 [13] [µM] | EC50 [14] [µM] |
| --- | --- | --- | --- | --- | --- | --- | --- | --- | --- | --- | --- | --- | --- | --- |
| COc1ccc(-c2nc3ccccc3nc2-c2ccc(OC)cc2)cc1 | 19.7 | 36.6 | > 100 | 9 | 9 | 30 | 38.4 | 8.6 | 19.7 | – | – | – | – | – |
| COc1ccc2nc(Cl)c([S+](C)[O-])nc2c1 (configuration not stated) | 27.8 | 0.5 | 4.2 | 39.2 | 39.2 | 0.8 | – | – | 27.8 | 4.9 | 4.4 | 4.6 | – | – |
| C[S+]([O-])c1nc2ccc(Cl)cc2nc1Cl (configuration not stated) | 108 | 0.1 | 1.7 | 54.2 | 54.2 | 0.1 | – | – | 108 | 9 | 2.9 | 1.5 | – | – |
| CS(=O)(=O)c1nc2ccccc2nc1Cl | 14.4 | 0.6 | 6.4 | 70.1 | 70.1 | 1.6 | – | > 15 | 14.4 | – | 7.3 | – | – | – |
| CS(=O)(=O)c1nc2ccc(Br)cc2nc1Cl | 71.8 | 0.3 | 1.8 | 49.6 | 49.6 | 0.2 | 1.1 | 13.5 | 71.8 | 9.9 | 7 | 1.4 | – | – |
| CS(=O)(=O)c1nc2ccc(Cl)cc2nc1Cl | 66 | 0.3 | 6.9 | 25.9 | 25.9 | 0.2 | 0.9 | 8.6 | 66 | 4.3 | 4.1 | 3.1 | – | – |
| CCCCNc1nc2ccc(OC)cc2nc1S(C)(=O)=O | 17.1 | 3.6 | 39.2 | 108 | 108 | 2.5 | 27.3 | 14.3 | 17.1 | 3.3 | 10 | 12.9 | – | – |
| COc1ccc2nc(NCCO)c(S(C)(=O)=O)nc2c1 | 13.3 | 2.9 | 35.7 | 25.2 | 25.2 | 2.9 | 1.8 | 40.5 | 13.3 | 2.2 | 2 | 17.3 | – | – |
| COc1ccc2nc(NC3CCCCC3)c(S(C)(=O)=O)nc2c1 | 18.1 | 2.2 | 27.7 | 20.8 | 20.8 | 2.9 | – | > 25 | 18.1 | 2.6 | 1.6 | 20.2 | – | – |
| CCCCNc1nc2cc(Br)ccc2nc1S(C)(=O)=O | 28.3 | 2.3 | 5.6 | 43.7 | 43.7 | 1.6 | – | > 25 | 28.3 | – | 17.8 | – | – | – |
| CS(=O)(=O)c1nc2ccc(Br)cc2nc1NCCO | 40.3 | 1.6 | 8.2 | 3.4 | 3.4 | 0.8 | 0.8 | 7.4 | 40.3 | – | 0.7 | – | – | – |
| COc1ccc2nc(NCC(C)C)c(S(C)(=O)=O)nc2c1 | 22.8 | 3.1 | 11.7 | 22.6 | 22.6 | 2.6 | 4.7 | 14.9 | 22.8 | – | 6 | – | – | – |
| CS(=O)(=O)c1nc2ccc(Cl)cc2nc1NC1CCCCC1 | 15 | 2 | 3.9 | 38.3 | 38.3 | 2.2 | 7.9 | 9.6 | 15 | – | 19.6 | – | – | – |
| COc1ccc2nc(NC3CCCCC3)c([S+](C)[O-])nc2c1 (configuration not stated) | 8 | 2.5 | 25.4 | 72.8 | 72.8 | 2.5 | 19.5 | 9.3 | 8 | 2.8 | 7.1 | 7.3 | – | – |
| C[S+]([O-])c1nc2ccc(Cl)cc2nc1NC1CCCCC1 (configuration not stated) | 33.8 | 1.8 | 6.3 | 21.8 | 21.8 | 1.9 | 5.1 | 7.7 | 33.8 | – | 6.2 | – | – | – |
| COc1ccc2nc(Cl)c(NCc3ccccc3)nc2c1 | 5.4 | 15.9 | > 50 | 22.2 | 22.2 | 24.5 | – | > 20 | 5.4 | 5.3 | – | 25 | – | – |
| C[C@@H]1[C@H](O)[C@@H](C)/C=C/C=C/C=C/C=C/C=C/C=C/C=C/[C@H](O[C@@H]2O[C@H](C)[C@@H](O)[C@H](N)[C@@H]2O)C[C@@H]2O[C@](O)(C[C@@H](O)C[C@@H](O)[C@H](O)CC[C@@H](O)C[C@@H](O)CC(=O)O[C@H]1C)C[C@H](O)[C@H]2C(=O)O [AMPHOTERICIN B] | – | – | – | – | – | – | – | – | – | – | – | 0.4 | – | – |
| O=C(Cn1ccnc1[N+](=O)[O-])NCc1ccccc1 [BENZNIDAZOLE] | – | 8.1 | – | – | – | – | – | – | – | – | – | – | 26.1 | 3.4 |
